Rad51 HR inh – blocks human Rad51 in homologous recombination. Q06609. hRad51 DNA strand exchange, fluorescence dequenching. inhibition, % at 10 µM. hit rate 0.085% among 200,000;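 active = inhibition above 40% at the single screening dose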;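 note: 0% = DMSO control wells and 100% = blanks with heterologous ssDNA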
Target sequence (Q06609 whole entry, looked up): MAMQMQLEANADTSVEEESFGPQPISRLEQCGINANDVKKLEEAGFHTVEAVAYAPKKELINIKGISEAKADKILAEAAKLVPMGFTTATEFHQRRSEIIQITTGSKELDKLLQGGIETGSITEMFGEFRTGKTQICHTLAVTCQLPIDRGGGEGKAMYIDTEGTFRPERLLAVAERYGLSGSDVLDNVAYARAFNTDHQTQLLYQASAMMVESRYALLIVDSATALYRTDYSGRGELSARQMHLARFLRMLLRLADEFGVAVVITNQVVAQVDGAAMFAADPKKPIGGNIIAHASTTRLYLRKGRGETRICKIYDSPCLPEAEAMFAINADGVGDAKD
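material = hRad51 filaments on single-stranded DNA | timing = filaments 15 min 37 °C, then compound 30 min | signal = FRET fluorescence dequenching, excitation 485 nm, emission 520 nm | benchmarks = control wells and blank wells on each plate | evaluation = percent inhibition relative to plate controls and blanks | compound = 10 µM final, single point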
NPY-Y1 antag – blocks the human neuropeptide Y Y1 receptor | hit rate 1% among 200,000 | AID 1040 | HEK293-CNG Y1 cells, membrane potential fluorescence; NPY at EC95, then isoproterenol | inhibition, % at 3.6 µM;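 active = inhibition above the campaign mean inhibition of all tested compounds plus 3 SD, cut at about 20% in these data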;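 note: 0% = DMSO wells given NPY plus isoproterenol and 100% = isoproterenol alone without NPY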
Target sequence (P25929 whole entry, looked up): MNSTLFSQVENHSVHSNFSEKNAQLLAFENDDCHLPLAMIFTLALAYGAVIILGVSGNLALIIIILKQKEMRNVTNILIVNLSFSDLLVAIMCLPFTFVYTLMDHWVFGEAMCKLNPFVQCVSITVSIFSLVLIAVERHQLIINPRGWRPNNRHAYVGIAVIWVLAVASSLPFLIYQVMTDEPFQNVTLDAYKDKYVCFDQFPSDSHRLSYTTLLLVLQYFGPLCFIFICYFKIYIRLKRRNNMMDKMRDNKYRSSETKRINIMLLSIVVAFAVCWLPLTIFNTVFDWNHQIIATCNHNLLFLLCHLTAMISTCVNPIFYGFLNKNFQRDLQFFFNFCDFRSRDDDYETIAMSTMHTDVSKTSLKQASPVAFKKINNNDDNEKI
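System: HEK293 cells with Y1 receptor plus CNG channel / Probe or stimulus: NPY 25 nM then isoproterenol 1 µM plus Ro 20-1724 25 µM / Compound: one concentration, 3.6 µM, in 0.4% DMSO / Schedule: compound incubation 1 h at room temperature, readout 45 min post-stimulation / Measured by: membrane potential fluorescence / Read-out: % inhibition of NPY effect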
NPY2 pot ag – human NPY-Y2 potentiation or agonism, primary screen | cells expressing NPY-Y2, potentiator/agonist read-out | activation, % at 3.6 µM | hit rate 0.45% among 220,000 | P49146; in the data active = activation above about 27%;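 note: cells stimulated with NPY near EC25 plus isoproterenol at EC100; 0% = vehicle plus submaximal agonist and 100% = vehicle plus saturating agonist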
NPY Y2 blocker – NPY-Y2 (human) receptor antagonism. NPY-Y2 expressing cells, antagonist mode. hit rate 0.99% among 140,000. inhibition, % at 2.7 µM. AID 793; in the data active = inhibition above about 17%;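 note: 0% = vehicle with agonist challenge and 100% = reference antagonist with challenge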
Measles CPE – protection of cells from measles virus; AID 841; hit rate 1.5% among 140,000; protection (pct of control), % at 4 µM; Measles virus-infected cells, CPE protection, absorbance; in the data active = protection mostly above about 24%, no sharp cut-off; inactive = mostly below about 26%
NPY-Y1 PAM-ag – potentiates or activates human NPY-Y1 receptor; P25929; NPY-Y1 expressing cells, potentiator/agonist activation; activation, % at 3.6 µM; hit rate 0.37% among 220,000; AID 1304; in the data active = activation above about 33%, passing the limit was not always enough;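 note: cells stimulated with NPY at EC10 then isoproterenol at EC100; 0% = low agonist plus stimulus and 100% = saturating agonist plus stimulus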
* = called active by the depositor; x = no result shown. Compounds with a hit are over-represented: about 2.8% of the library has one in this group of screens.

SMILES	Rad51 HR inh	NPY-Y1 antag	NPY2 pot ag	NPY Y2 blocker	Measles CPE	NPY-Y1 PAM-ag
Clc1ccccc1-c1ccc(CN2CCN(c3ccccc3)CC2)o1	x	22.7*	-25.9	27.7*	24.6	-57.8
CC(C)c1cc(CNC(=O)CC2C(=O)NCCN2CC2CCCCC2)on1 (centres undefined)	0.1	6.0	7.6	x	x	9.4
CCCCN(C(=O)CSc1cc(C)c2ccccc2n1)c1c(N)n(Cc2ccccc2)c(=O)[nH]c1=O	8.9	10.2	-5.6	13.8	14.3	5.4
CCOC(=O)c1sc(NC(=O)CSc2nc3ccccc3s2)c(C(=O)OCC)c1C	-6.2	3.5	0.4	1.7	40.1*	-2.0
CCCCCCCC(=O)OCC(O)CO (centres undefined)	-10.9	4.2	-9.8	5.0	91.1*	-30.6
O=C(Nc1nc(-c2ccccc2)ns1)c1cccs1	x	4.4	14.1	-0.7	33.2*	-6.6
O=C(Nc1nc2ccccc2n1CCOc1ccccc1)c1ccco1	-0.7	8.5	-30.6	10.7	2.6	-56.1
O=C(NCC1CCCO1)c1ccc(Br)o1 (centres undefined)	41.2*	3.2	0.2	x	x	4.2
CS(=O)(=O)N1CCN(c2ccccc2NC(=O)Cc2ccccc2)CC1	11.5	6.9	-3.1	8.5	1.4	-21.8
CC(=O)C1=NN(c2ccccc2)C2(S1)S/C(=C\c1ccccc1)C(=O)N2c1ccccc1 (centres undefined)	-1.1	12.1	-3.4	0.5	34.4*	-6.6
COc1ccc(NC(=O)c2cccnc2SC)cc1OC	-150.3	-2.4	9.5	x	x	5.4
CCc1cc2c(SCC(=O)c3ccc(C)cc3)ncnc2s1	-12.9	1.3	-9.1	5.2	41.4*	-17.3
CCOc1ccc(NC(=O)CNC(=O)c2cn(-c3ccccc3OC)c(=O)c3ccccc23)cc1	0.3	-1.8	5.3	1.2	7.3	-14.2
Cc1cccc(N2C(=O)C(Oc3ccc(Cl)cc3Cl)C2C=O)c1C (centres undefined)	4.6	-0.3	10.4	-1.8	12.1	54.0*
COc1ccc2nc(NC(=O)CN(c3ccc(C)cc3)S(=O)(=O)c3c(C)nn(C)c3C)sc2c1	0.7	-14.4	44.8*	-9.4	18.2	55.1*
Cc1ccc(-c2c(C(=O)NNC(=S)NCC3CCCO3)csc2C)cc1 (centres undefined)	-0.2	-1.3	-8.5	x	x	-17.9
O=C(CSc1nc2ccc(Cl)cc2[nH]1)NCCc1ccccc1	1.6	5.0	0.7	3.4	28.8*	-12.6
Cc1ccc(CNS(=O)(=O)N(C)C)cc1	4.9	2.9	-5.7	2.6	2.5	-2.5
O=C(Nc1ccc(C(=O)NC2CCCCC2)cc1)c1cncc(Br)c1	0.9	2.7	-3.3	x	x	2.1
Cc1cc(C)nc(Nc2n[nH]c(-c3ccc(N)cc3)n2)n1	0.3	-5.5	-2.3	1.4	25.8*	-3.6
Cc1[nH]n(-c2nc(-c3cccc([N+](=O)[O-])c3)cs2)c(=O)c1C	21.8	-4.3	11.4	0.6	4.8	2.2
COc1cccc(Cl)c1NC(=O)N1CCc2c([nH]c3ccccc23)C1C(F)(F)F (centres undefined)	13.2	x	-49.6	x	x	-40.1
CN(Cc1cnn(-c2ccc(F)cc2)c1)Cc1nc(Cc2ccccc2)no1	-2.0	4.1	-12.6	x	x	-3.1
CSc1nc(Cl)c(Cc2ccc(OC(C)C)cc2)c(N(C)C)n1	-4.5	48.8*	-6.8	30.0*	12.1	-28.7
Cc1cc(C)n(-c2ccc3cccc(NS(C)(=O)=O)c3n2)n1	-12.8	-1.7	1.9	0.2	15.9	5.2
SMILES	Rad51 HR inh	NPY-Y1 antag	NPY2 pot ag	NPY Y2 blocker	Measles CPE	NPY-Y1 PAM-ag
COc1ccc2c(c1)c(=O)c(C(=O)c1ccccc1)cn2Cc1ccc(C)cc1	-3.1	12.1	-17.4	9.5	1.7	-48.1
Cc1cccc(C(=O)NC(=S)N2CCN(C(=S)NC(=O)c3cccc(C)c3)CC2)c1	0.2	8.2	1.8	10.4	15.7	16.6
COc1cccc(N2C(=O)/C(=C\c3cccs3)NC2=S)c1	28.4	-3.1	69.1*	x	x	47.7*
O=C(Nc1nccs1)c1ccc(S(=O)(=O)NCC2CCCCC2)cc1	-3.1	-15.7	29.4	3.8	39.3	42.1*
O=C(Nc1ccccc1-c1nnc(SCc2ccccc2Cl)o1)c1ccccc1	-0.5	2.1	-23.1	-1.4	6.2	-2.3
O=C(COC(=O)CCC(=O)c1ccc(Cl)cc1)NCCc1ccccc1	-6.0	10.0	-18.7	x	x	0.7
COC(=O)Cn1c2ccc(F)cc2c2nc(C)sc21	-0.8	1.7	2.4	2.2	18.2	-3.5
CCCCNC(=O)c1ccc2c(=O)n(CCCOCC)c(=S)[nH]c2c1	-9.4	-1.4	-10.9	-1.9	17.8	-0.3
O=C(CNC(=S)N(Cc1ccccc1)Cc1cccnc1)NC1CCCC1	23.4	-0.5	-7.6	3.1	28.2*	-4.5
CCCCCCCCCCC[C@@H](C[C@@H]1OC(=O)[C@H]1CCCCCC)OC(=O)[C@H](CC(C)C)NC=O	-5.0	6.5	-4.2	x	x	5.6
O=C1CCCC(=NCc2ccco2)C1	-0.7	3.4	-1.1	3.4	35.7*	-10.8
Nc1cccc(C(=O)N/N=C/c2ccsc2)c1	-4.9	10.9	2.7	x	x	2.7
O=C(O)c1ccc2c(c1)SC1=NS(=O)(=O)CCN12	5.7	x	-13.5	x	x	10.7
CN(C(=O)c1ccc2c(c1)SC1=NS(=O)(=O)CCN12)C(c1ccccc1)c1ccccc1	-3.5	36.7*	-20.1	22.2*	6.8	-20.6
Clc1ccc(CSc2nnnn2-c2ccc3c(c2)OCO3)c(Cl)c1	-8.3	10.7	-2.0	4.9	14.5	-23.2
COc1ccc(C(=O)Nc2ccccc2C(=O)NCc2ccco2)cc1OC	5.7	-2.1	2.9	3.2	21.4	-6.4
CCN(CC)C(=O)c1cc2c(=O)oc3ccccc3c2s1	-1.4	0.1	57.9*	2.5	7.8	68.7*
O=C(Nc1ccc2c(c1)OCO2)N1CCN(Cc2ccco2)CC1	x	-2.6	-0.9	x	x	4.8
O=C1CCC/C1=c1\s/c(=C\c2cccnc2)c(=O)n1-c1ccccc1	-6.8	4.2	7.8	0.9	27.6*	-8.3
CCOC(=O)CN(C(=O)CSc1nnc(COc2ccc(OC)cc2)n1C)c1ccccc1	0.9	-13.9	103.4*	0.1	5.5	112.5*
c1ccc(CC2CCN(C(c3cccs3)c3nnnn3C3CCCC3)CC2)cc1 (centres undefined)	3.5	-3.5	0.5	5.3	27.0	4.1
Cc1ccc(OCCN2C(=O)NC3(CCc4ccccc4C3)C2=O)cc1 (centres undefined)	7.0	3.3	-14.1	5.0	13.0	-26.1
CC1CCC(NC(=O)CN2C(=O)C3CCCN3c3ncc(Cl)cc32)CC1 (centres undefined)	-1.3	29.1*	-10.8	6.0	17.5	-18.3
COc1ccnc(Oc2ccc(C)cc2)c1C#N	9.4	-2.7	-7.6	0.0	67.3*	-15.7
CCC(=O)N(CCc1ccccc1)Cc1cc2cc(OC)ccc2[nH]c1=O	1.3	x	-24.4	x	x	-4.9
CN(C)S(=O)(=O)c1ccc(NC(=O)N2CCN(c3ccccc3)CC2)cc1	x	3.6	4.9	0.2	39.8*	13.6
CCOc1ccccc1CN1CCN(Cc2ccon2)CC1CCO (centres undefined)	x	x	8.1	x	x	8.2
c1nc(N2CCN(Cc3ccc4c(c3)OCO4)CC2)c2[nH]cnc2n1	3.1	3.9	101.1*	5.1	9.1	56.6*
Cn1cnnc1SCc1ccc(C(=O)N=Nc2c(O)n(Cc3ccc(Cl)cc3)c3ccccc23)cc1	-0.9	-7.9	46.1*	-1.9	17.3	47.3*
